Laboratory results taken from ChEMBL document CHEMBL5724801, “EUbOPEN Chemogenomics Library - Multiplex” (2024).
Several values for one entry are separate records, joined by “and”; a condition that tells them apart may be missing. Identical values can stand only once.

System: U2OS
Experiment: Multiplex assay against U2OS
Assay type: toxicity, cell-based
Details: human
Outline: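 Compound was added to live cells that had been stained at seeding with Hoechst33342, BioTracker Green Microtubule Cytoskeleton Dye, MitoTracker Red and Annexin V Alexa Fluor 680, and imaging followed on a CQ1 microscope at 37°C and 5% CO2. CellPathfinder machine-learning gating divided cells into Hoechst high-intensity objects or normal cells, normal cells into healthy, pyknosed or fragmented nuclei, and pyknosed cells into mitotic or apoptotic. Tubulin, mitochondrial-mass and membrane-permeability phenotypes are per cents of healthy-nucleus cells.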

[1] = 12 h, 1 µM, compound concentration 1 uM
[2] = 12 h, 10 µM, compound concentration 10 uM
[3] = 24 h, 1 µM, compound concentration 1 uM
[4] = 24 h, 10 µM, compound concentration 10 uM
[5] = 48 h, 1 µM, compound concentration 1 uM
[6] = 48 h, 10 µM, compound concentration 10 uM

In the case of `Nc1nccc(-c2ccn3c(N)nccc23)n1`, the “Population Apoptotic (%)” value [1] is reported as 36.59% and 39.13%, the “Population Fragmented Nuclei (%)” value [1] is reported as 1.59% and 3.62% and the “Population Healthy Nuclei (%)” value [1] is reported as 89.07% and 79.71%. For the same compound, the “Population Hoechst High Intensity Objects (%)” value [1] was 0%, the “Population Membrane Permeable-Phenotype (%)” value [1] was 0.51% and 5.45% and the “Population Mitochondria Different-Phenotype (%)” value [1] was 0.26% and 7.27%. The “Population Mitotic Cells (%)” value [1] was 63.41% and 60.87%, the “Population Normal (%)” value [1] was 100% and the “Population Pyknosed Nuclei (%)” value [1] was 9.34% and 16.67%. For the same compound, the “Population Tubulin-Different-Phenotype (%)” value [1] was 1.28% and 0.91%, the “Population Apoptotic (%)” value [2] was 37.93% and 47.62% and the “Population Fragmented Nuclei (%)” value [2] was 1.07% and 2.9%. For the same compound, the “Population Healthy Nuclei (%)” value [2] was 91.15% and 81.88%, the “Population Hoechst High Intensity Objects (%)” value [2] was 0% and the “Population Membrane Permeable-Phenotype (%)” value [2] was 0.88% and 1.77%. The “Population Mitochondria Different-Phenotype (%)” value [2] was 0.59% and 8.85%, the “Population Mitotic Cells (%)” value [2] was 62.07% and 52.38% and the “Population Normal (%)” value [2] was 100%. The “Population Pyknosed Nuclei (%)” value [2] was 7.77% and 15.22%, the “Population Tubulin-Different-Phenotype (%)” value [2] was 1.47% and 0% and the “Total Cell Count” value [2] was 373 and 138. The “Population Apoptotic (%)” value [3] was 48.28% and 64.29%, the “Population Fragmented Nuclei (%)” value [3] was 1.88% and 4% and the “Population Healthy Nuclei (%)” value [3] was 88.23% and 88%. For the same compound, the “Population Hoechst High Intensity Objects (%)” value [3] was 0%, the “Population Membrane Permeable-Phenotype (%)” value [3] was 0% and 3.25% and the “Population Mitochondria Different-Phenotype (%)” value [3] was 0.39% and 5.19%. For the same compound, the “Population Mitotic Cells (%)” value [3] was 51.72% and 35.71%, the “Population Normal (%)” value [3] was 100% and the “Population Pyknosed Nuclei (%)” value [3] was 9.9% and 8%. For the same compound, the “Population Tubulin-Different-Phenotype (%)” value [3] was 1.16% and 0.65%, the “Population Apoptotic (%)” value [4] was 40.48% and 37.04% and the “Population Fragmented Nuclei (%)” value [4] was 3.09% and 2.73%. The “Population Healthy Nuclei (%)” value [4] was 88.8% and 82.51%, the “Population Hoechst High Intensity Objects (%)” value [4] was 0% and the “Population Membrane Permeable-Phenotype (%)” value [4] was 0.22% and 0.66%. For the same compound, the “Population Mitochondria Different-Phenotype (%)” value [4] was 0.22% and 2.65%, the “Population Mitotic Cells (%)” value [4] was 59.52% and 62.96% and the “Population Normal (%)” value [4] was 100%. For the same compound, the “Population Pyknosed Nuclei (%)” value [4] was 8.11% and 14.75%, the “Population Tubulin-Different-Phenotype (%)” value [4] was 1.09% and 0% and the “Total Cell Count” value [4] was 518 and 183. The “Population Apoptotic (%)” value [5] was 45.74% and 43.75%, the “Population Fragmented Nuclei (%)” value [5] was 1.77% and 2.26% and the “Population Healthy Nuclei (%)” value [5] was 88.99% and 85.66%. For the same compound, the “Population Hoechst High Intensity Objects (%)” value [5] was 0%, the “Population Membrane Permeable-Phenotype (%)” value [5] was 1.33% and 2.64% and the “Population Mitochondria Different-Phenotype (%)” value [5] was 0.11% and 5.73%. The “Population Mitotic Cells (%)” value [5] was 54.26% and 56.25%, the “Population Normal (%)” value [5] was 100% and the “Population Pyknosed Nuclei (%)” value [5] was 9.24% and 12.08%. For the same compound, the “Population Tubulin-Different-Phenotype (%)” value [5] was 1.44% and 1.32%, the “Population Apoptotic (%)” value [6] was 43.48% and 40% and the “Population Fragmented Nuclei (%)” value [6] was 3.29% and 3.46%. The “Population Healthy Nuclei (%)” value [6] was 87.54% and 84.43%, the “Population Hoechst High Intensity Objects (%)” value [6] was 0% and 0.34% and the “Population Membrane Permeable-Phenotype (%)” value [6] was 0.91% and 2.05%. The “Population Mitochondria Different-Phenotype (%)” value [6] was 0.23% and 2.87%, the “Population Mitotic Cells (%)” value [6] was 56.52% and 60% and the “Population Normal (%)” value [6] was 100% and 99.66%. For the same compound, the “Population Pyknosed Nuclei (%)” value [6] was 9.17% and 12.11% and the “Population Tubulin-Different-Phenotype (%)” value [6] was 1.03% and 2.46%.

For `COC[C@@H](CC(C)C)NC1=N/C(=C\c2ccc3ncsc3c2)C(=O)N1C`, the “Population Apoptotic (%)” value [1] was 55.88% and 33.33%, the “Population Fragmented Nuclei (%)” value [1] was 15.5% and 15.08% and the “Population Healthy Nuclei (%)” value [1] was 77.48% and 78.21%. The “Population Hoechst High Intensity Objects (%)” value [1] was 0.41% and 0%, the “Population Membrane Permeable-Phenotype (%)” value [1] was 0.8% and 2.14% and the “Population Mitochondria Different-Phenotype (%)” value [1] was 0.27% and 9.29%. For the same compound, the “Population Mitotic Cells (%)” value [1] was 44.12% and 66.67%, the “Population Normal (%)” value [1] was 99.59% and 100% and the “Population Pyknosed Nuclei (%)” value [1] was 7.02% and 6.7%. For the same compound, the “Population Tubulin-Different-Phenotype (%)” value [1] was 1.33% and 0%, the “Total Cell Count” value [1] was 486 and 179 and the “Population Apoptotic (%)” value [2] was 25% and 29.63%. The “Population Fragmented Nuclei (%)” value [2] was 47.65% and 84.45%, the “Population Hoechst High Intensity Objects (%)” value [2] was 29.32% and 10.96% and the “Population Membrane Permeable-Phenotype (%)” value [2] was 4.62% and 2.68%. The “Population Mitotic Cells (%)” value [2] was 75% and 70.37%, the “Population Normal (%)” value [2] was 70.68% and 89.04% and the “Population Pyknosed Nuclei (%)” value [2] was 3.24% and 3.02%. The “Population Tubulin-Different-Phenotype (%)” value [2] was 20.13% and 12.5%, the “Total Cell Count” value [2] was 873 and 1004 and the “Population Apoptotic (%)” value [3] was 67.39% and 47.62%. For the same compound, the “Population Fragmented Nuclei (%)” value [3] was 12.71% and 10%, the “Population Healthy Nuclei (%)” value [3] was 79.7% and 80.87% and the “Population Hoechst High Intensity Objects (%)” value [3] was 0%. For the same compound, the “Population Membrane Permeable-Phenotype (%)” value [3] was 0.41% and 0%, the “Population Mitochondria Different-Phenotype (%)” value [3] was 0.41% and 6.45% and the “Population Mitotic Cells (%)” value [3] was 32.61% and 52.38%. The “Population Normal (%)” value [3] was 100%, the “Population Pyknosed Nuclei (%)” value [3] was 7.59% and 9.13% and the “Population Tubulin-Different-Phenotype (%)” value [3] was 0.83% and 0%. For the same compound, the “Total Cell Count” value [3] was 606 and 230, the “Population Fragmented Nuclei (%)” value [4] was 53.16% and 86.53% and the “Population Hoechst High Intensity Objects (%)” value [4] was 30.44% and 12.75%. The “Population Membrane Permeable-Phenotype (%)” value [4] was 2.98% and 2.22%, the “Population Mitotic Cells (%)” value [4] was 91.67% and 75% and the “Population Normal (%)” value [4] was 69.56% and 87.25%. The “Population Pyknosed Nuclei (%)” value [4] was 4.34% and 3.2%, the “Population Tubulin-Different-Phenotype (%)” value [4] was 20% and 8.89% and the “Total Cell Count” value [4] was 795 and 1004. The “Population Apoptotic (%)” value [5] was 48.44% and 55.56%, the “Population Fragmented Nuclei (%)” value [5] was 12.46% and 10.34% and the “Population Healthy Nuclei (%)” value [5] was 81.16% and 82.49%. For the same compound, the “Population Hoechst High Intensity Objects (%)” value [5] was 0.69% and 0.79%, the “Population Membrane Permeable-Phenotype (%)” value [5] was 1.6% and 0.64% and the “Population Mitochondria Different-Phenotype (%)” value [5] was 0% and 3.54%. The “Population Mitotic Cells (%)” value [5] was 51.56% and 44.44%, the “Population Normal (%)” value [5] was 99.31% and 99.21% and the “Population Pyknosed Nuclei (%)” value [5] was 6.38% and 7.16%. For the same compound, the “Population Tubulin-Different-Phenotype (%)” value [5] was 0.86% and 0%, the “Total Cell Count” value [5] was 1010 and 380 and the “Population Apoptotic (%)” value [6] was 42.86% and 52.83%. The “Population Fragmented Nuclei (%)” value [6] was 86.99% and 92.61%, the “Population Healthy Nuclei (%)” value [6] was 3.8% and 2.78% and the “Population Hoechst High Intensity Objects (%)” value [6] was 32.94% and 15.32%. The “Population Membrane Permeable-Phenotype (%)” value [6] was 3.85% and 3.12%, the “Population Mitochondria Different-Phenotype (%)” value [6] was 0% and 3.12% and the “Population Mitotic Cells (%)” value [6] was 57.14% and 47.17%. For the same compound, the “Population Normal (%)” value [6] was 67.06% and 84.68%, the “Population Pyknosed Nuclei (%)” value [6] was 9.21% and 4.61% and the “Population Tubulin-Different-Phenotype (%)” value [6] was 3.85% and 6.25%. The “Total Cell Count” value [6] was 1020 and 1358.
